Screening results as filed in PubChem.
Rpn11 inh = inhibitors of human proteasome Rpn11 | calls only at 20 µM | human 26S proteasome, Ub4-pepOG fluorescence polarization; 20S core pre-blocked with epoxomicin | actives 0.59% (n = 360,000) | O00487;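 active = inhibition at 20 µM, scaled to each plate's controls, above about 33%, limit read from the data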
CSN inh = blocks human CSN-mediated cullin deneddylation; actives 0.38% (n = 360,000); AID 651999; Q92905; inhibition, % at 12.5 µM; Purified CSN, SCF-Nedd8-OG deneddylation, fluorescence polarization;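 active = pattern-corrected inhibition above about 35%, with an unprinted fluorescence ratio check between 0.5 and 1.5, limit read from the data, passing the limit was not always enough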;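 also: 0% = enzyme with substrate and 100% = substrate without enzyme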
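Assay system: HEK293T-derived human Csn5 enzyme; quantity: 0.24 nM enzyme; medium: Tris/NaCl/DTT buffer, pH 7.5; also added: substrate SCFSkp2-Nedd8OG, 10 nM; doses: 12.5 µM compound; schedule: 90 min reaction at room temperature; signal: FP; read-out: % inhibition of substrate cleavage by Csn5; benchmarks: substrate-only high control, full reaction low control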
SENP1 FRET inh = blocks the human SENP1 SUMO protease catalytic domain; Q9P0U3; recombinant SENP1 catalytic domain, CyPet-SUMO1-YPet FRET cleavage; inhibition, % at 10 µM; actives 0.21% (n = 360,000);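 active = inhibition at least 30% at 10 µM, raw YFP signal under a set limit, fluorescence ratio 0.5 to 1.5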;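 also: 0% = enzyme with DMSO and 100% = no enzyme wells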
Target sequence (Q9P0U3 419-644 limits assumed): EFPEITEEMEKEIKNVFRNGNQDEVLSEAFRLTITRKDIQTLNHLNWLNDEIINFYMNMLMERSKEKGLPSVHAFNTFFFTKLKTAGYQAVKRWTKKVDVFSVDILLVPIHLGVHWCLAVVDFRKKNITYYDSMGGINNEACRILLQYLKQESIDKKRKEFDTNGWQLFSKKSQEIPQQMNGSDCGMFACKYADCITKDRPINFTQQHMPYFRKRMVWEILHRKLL
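Assay system – human recombinant His6-tagged SENP1 catalytic domain enzyme · Input – SENP1 enzyme, 20 pM final · Buffer or medium – Tris pH 8 buffer plus EDTA, NaCl, BME, BSA, NP40, catalase · Schedule – 50 min reaction at room temperature · Technique – FRET read of cyan and yellow fluorescence · Control set – no-enzyme wells low, DMSO-plus-enzyme wells high control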
SUMO HTRF inh = SUMOylation inhibition. actives 0.36% (n = 290,000). P63279. HTRF SUMOylation assay, SAE1/SAE2 + UBC9, in vitro. inhibition, % at 35 µM; in the data active = inhibition above about 50%, passing the limit was not always enough; inconclusive = no clear call, values can overlap the other calls
Target sequence (P63279 whole entry, looked up): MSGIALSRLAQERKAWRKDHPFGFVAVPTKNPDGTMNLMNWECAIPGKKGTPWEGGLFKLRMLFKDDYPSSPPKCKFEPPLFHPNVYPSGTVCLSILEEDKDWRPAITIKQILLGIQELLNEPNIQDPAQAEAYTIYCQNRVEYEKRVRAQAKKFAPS
HNF4A DNA FP = change in binding of human HNF4 alpha to DNA | P41235 | actives 0.3% (n = 360,000) | AID 1224865 | HNF4a-FITC DNA binding, fluorescence polarization, 1 h | activity change, % at 10 µM; in the data active = activity change above about 30%, passing the limit was not always enough
TPT1 inh = blocks Candida albicans tRNA 2'-phosphotransferase; recombinant caTPT1, FP RNA substrate dephosphorylation; inhibition, % at 5 µM; actives 0.81% (n = 300,000); AID 1962;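 active = inhibition above the mean of all tested compounds plus 3 SD, set per screening campaign, cut at about 24% in these data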;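 also: plate controls were DMSO alone for no effect and ferristatin control at 100 nM for full effect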
* marks the source's active call; other numbers are inactive results. Shown are actives, neighbours in structure and some others; about 1.8% of the full set was active somewhere.

Results for O=C1c2c(O)cccc2C(C2OC(CO)[C@@H](O)[C@H](O)[C@H]2O)c2cc(CO)cc(O)c21 (stereo not given in full) ?
Rpn11 inh: inactive; CSN inh: 5; SENP1 FRET inh: 10; HNF4A DNA FP: -14

Results for CCOc1ccc(/C=C2\N=C(c3cccs3)OC2=O)cc1OC ?
SUMO HTRF inh: 2; TPT1 inh: 2

How did Cc1ccc2cc(C#N)c(NCCNC(=O)C3CCC3)nc2c1C do in these assays?
Rpn11 inh: inactive; CSN inh: 2; SENP1 FRET inh: -121; SUMO HTRF inh: -2; HNF4A DNA FP: 3; TPT1 inh: 0

How did CCOc1cc(/C=C2\SC(=S)N(N3CCOCC3)C2=O)ccc1O do in these assays?
Rpn11 inh: inactive; CSN inh: -4; SENP1 FRET inh: 21; SUMO HTRF inh: -18; HNF4A DNA FP: 2; TPT1 inh: 4

How did CN(CCc1ccccn1)C(=O)CCC1CCCN(C(=O)c2cscn2)C1 (stereo not given) do in these assays?
Rpn11 inh: inactive; CSN inh: -3; SENP1 FRET inh: 2; SUMO HTRF inh: -2; HNF4A DNA FP: -2; TPT1 inh: 2

How did Cc1nc(SCc2ccc(Cl)c(Cl)c2)n[nH]1 do in these assays?
Rpn11 inh: inactive; CSN inh: 3; SENP1 FRET inh: 1; SUMO HTRF inh: 6; HNF4A DNA FP: 118*

How did Cc1c(S(=O)(=O)N2CCCCC2)c(=O)n(C)c(=O)n1C do in these assays?
Rpn11 inh: inactive; CSN inh: 64*; SENP1 FRET inh: 0; HNF4A DNA FP: 5; TPT1 inh: -5

What do the screens show for `O=C(O)c1ccccc1/C=N/NC(=O)c1cc(-c2ccco2)nc2ccccc12`?
Rpn11 inh: inactive; CSN inh: 55; SENP1 FRET inh: -11; SUMO HTRF inh: 78*; HNF4A DNA FP: -50; TPT1 inh: 3

Results for O=c1oc(/C=C/c2ccco2)nc2sc3c(c12)CCC3 ?
Rpn11 inh: inactive; CSN inh: 42*; SENP1 FRET inh: -12; SUMO HTRF inh: 32; HNF4A DNA FP: -11; TPT1 inh: 0

Results for CC(C)C(N)c1csc(Nc2cc(Oc3ccccc3)ncn2)n1 (stereo not given) ?
Rpn11 inh: inactive; CSN inh: -3; SENP1 FRET inh: -1; HNF4A DNA FP: -1

Results for O=[N+]([O-])c1cc(C(F)(F)F)cc([N+](=O)[O-])c1NCCCN1CCOCC1 ?
Rpn11 inh: inactive; CSN inh: -4; SENP1 FRET inh: 1; SUMO HTRF inh: 17; HNF4A DNA FP: 62*; TPT1 inh: -3

What do the screens show for `O=C(Nc1ccc(Cc2ccncc2)cc1)c1cccc([N+](=O)[O-])c1`?
Rpn11 inh: inactive; CSN inh: 1; SENP1 FRET inh: 2; SUMO HTRF inh: 11; HNF4A DNA FP: -1; TPT1 inh: -1

Results for COC(=O)c1ccc2c(c1)SC1=C(CCCC1=O)N2 ?
Rpn11 inh: inactive; CSN inh: 2; SENP1 FRET inh: 43*; SUMO HTRF inh: 10; HNF4A DNA FP: -5; TPT1 inh: -95

How did CN1C(=O)CC(Nc2cccc3cccc(N)c23)C1=O (stereo not given) do in these assays?
Rpn11 inh: inactive; CSN inh: -12; SENP1 FRET inh: -7; SUMO HTRF inh: 90*; HNF4A DNA FP: 2; TPT1 inh: 2

Results for NC(=O)CC(NC(=O)c1cccc(Br)c1)c1ccc(NC2CCC2)c([N+](=O)[O-])c1 (stereo not given) ?
Rpn11 inh: inactive; CSN inh: -2; SENP1 FRET inh: 3; SUMO HTRF inh: -5; HNF4A DNA FP: 4; TPT1 inh: -1

What do the screens show for `NC(=O)c1sc2nc(-c3ccco3)ccc2c1N`?
Rpn11 inh: inactive; CSN inh: 34; SENP1 FRET inh: -16; SUMO HTRF inh: 76*; HNF4A DNA FP: -4; TPT1 inh: 12

What do the screens show for `CN(CCOc1ccccc1)C(=O)C1CCC(=O)N(CCN2CCOCC2)C1` (stereo not given)?
Rpn11 inh: inactive; CSN inh: 2; SENP1 FRET inh: -3; SUMO HTRF inh: -7; HNF4A DNA FP: 0; TPT1 inh: 0

What do the screens show for `O=C(COc1cc(Cl)c(Cl)cc1Cl)NC(=O)Nc1ccc2c(c1)OCCO2`?
Rpn11 inh: inactive; CSN inh: 4; SENP1 FRET inh: 0; SUMO HTRF inh: -7; HNF4A DNA FP: 2; TPT1 inh: -2

How did CSCCC(NC(=O)c1ccccc1)C(=O)NCc1ccc(S(N)(=O)=O)cc1 (stereo not given) do in these assays?
Rpn11 inh: inactive; CSN inh: -1; SENP1 FRET inh: 0; SUMO HTRF inh: 7; HNF4A DNA FP: -2; TPT1 inh: -2

What do the screens show for `COc1ccc(N=C2NC(=O)/C(=C\c3ccco3)S2)cc1`?
Rpn11 inh: inactive; CSN inh: 23; SENP1 FRET inh: 2; SUMO HTRF inh: 62*; HNF4A DNA FP: -1; TPT1 inh: 3

Results for CC(C)C(NC(=O)c1ccccc1F)C(=O)NCc1ccc(S(=O)(=O)N2CCOCC2)cc1 (stereo not given) ?
Rpn11 inh: inactive; CSN inh: 2; SENP1 FRET inh: 0; HNF4A DNA FP: 3

Results for CCP(=O)(CC)c1cccc(N)c1 ?
Rpn11 inh: inactive; CSN inh: -6; SENP1 FRET inh: 0; SUMO HTRF inh: 6; HNF4A DNA FP: 3; TPT1 inh: -3

Results for Cc1ccc(C(C)CCN2CCC(n3nccc3NC(=O)c3ccccc3)CC2)o1 (stereo not given) ?
Rpn11 inh: inactive; CSN inh: -4; SENP1 FRET inh: -7; SUMO HTRF inh: 7; HNF4A DNA FP: -3; TPT1 inh: -5

What do the screens show for `COc1ccc(/C=N\NC(=O)c2ccc([N+](=O)[O-])c(C)c2)cc1COc1ccccc1C(N)=O`?
Rpn11 inh: inactive; CSN inh: 35*; SENP1 FRET inh: 2; SUMO HTRF inh: 17; HNF4A DNA FP: 11; TPT1 inh: -5

What do the screens show for `Cc1ccc(NC(=S)c2ccncc2)c(C)c1`?
Rpn11 inh: inactive; CSN inh: -3; SENP1 FRET inh: 1; SUMO HTRF inh: 5; HNF4A DNA FP: 1; TPT1 inh: 2

How did O=C(COc1ccc2c(-c3ccccc3)cc(=O)oc2c1)NCc1ccccn1 do in these assays?
Rpn11 inh: inactive; CSN inh: -3; SENP1 FRET inh: 2; SUMO HTRF inh: -4; HNF4A DNA FP: 1; TPT1 inh: -1

Results for COc1ccc(Cl)cc1NC(=S)NCCO ?
Rpn11 inh: inactive; CSN inh: -10; SENP1 FRET inh: 2; SUMO HTRF inh: 4; HNF4A DNA FP: 57*; TPT1 inh: -3

Results for O=C(Nc1cccc(-c2nc3ncccc3o2)c1)c1sc2cc(Cl)ccc2c1Cl ?
Rpn11 inh: active; CSN inh: 22; SENP1 FRET inh: -1; SUMO HTRF inh: -10; HNF4A DNA FP: 176*; TPT1 inh: 0
